What was measured:
P dimer VA115 = biological target: T1, P dimer VA115 (Human calicivirus NLV/VA98115/1998, UniProt Q91H12); test: Direct ESI-MS assay; format: binding; conditions: n = 3
T1 sequence (Q91H12 227-545): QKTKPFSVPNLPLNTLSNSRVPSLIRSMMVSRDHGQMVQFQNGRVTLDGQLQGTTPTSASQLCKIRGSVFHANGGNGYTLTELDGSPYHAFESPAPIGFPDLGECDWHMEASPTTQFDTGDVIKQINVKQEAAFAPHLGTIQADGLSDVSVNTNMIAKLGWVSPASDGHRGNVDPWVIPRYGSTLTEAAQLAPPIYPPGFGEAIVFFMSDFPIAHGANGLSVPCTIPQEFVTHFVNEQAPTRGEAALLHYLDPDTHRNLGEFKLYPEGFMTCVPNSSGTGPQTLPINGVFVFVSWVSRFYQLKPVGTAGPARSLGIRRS
Outline: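 Recombinant P dimer (P domain residues 222–539, made in E. coli via a GST fusion system) was titrated with at least four initial oligosaccharide concentrations, in triplicate. Example mix: 12 μM dimer, 80 μM ligand, 4 μM reference protein. Bound/free abundance ratios were taken as solution ratios after nonspecific-binding correction. Ka,int was fitted assuming two independent, equivalent sites.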

NoV VA115 P dimer = test: Direct ESI-MS assay, NoV VA115 P dimer; design: species or system human NoV VA115 (GI.3); conditions: intrinsic (per binding site) association constant; aqueous ammonium acetate (200 mM), pH 7, 25 °C
Outline: (§1)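 Recombinant P dimer, buffer-exchanged into ammonium acetate and quantified by UV, was mixed (e.g., 12 μM) with ganglioside oligosaccharide (e.g., 80 μM) and reference protein (4 μM). Nanoelectrospray in negative ion mode used capillary −0.8 kV, cone 60 V and source 60 °C. Runs covered ≥4 initial ligand concentrations in triplicate. Ka,int came from bound/free abundance ratios, corrected for nonspecific binding, with two equivalent sites.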

NoV VA387 P dimer = test: Direct ESI-MS assay, NoV VA387 P dimer; design: species or system human NoV VA387 (GII.4); conditions: intrinsic (per binding site) association constant; aqueous ammonium acetate (200 mM), pH 7, 25 °C
Outline: as §1

| Compound | Kd (P dimer VA115) | Ka,int P dimer VA115 (NoV VA115 P dimer) | Ka,int P dimer VA387 (NoV VA387 P dimer) | Ka,int (P dimer VA115) |
| --- | --- | --- | --- | --- |
| CC(=O)N[C@H]1[C@H](O[C@@H]2[C@H](O[C@]3(C(=O)O)C[C@H](O)[C@@H](NC(C)=O)[C@H]([C@H](O)[C@@H](CO)O[C@]4(C(=O)O)C[C@H](O)[C@@H](NC(C)=O)[C@H]([C@H](O)[C@H](O)CO)O4)O3)[C@@H](O)[C@H](O[C@H]3[C@H](O)[C@@H](O)C(O)O[C@@H]3CO)O[C@@H]2CO)O[C@H](CO)[C@H](O)[C@@H]1O[C@@H]1O[C@H](CO)[C@H](O)[C@H](O)[C@H]1O (stereo partly shown) [GD1b, GD1b ganglioside oligosaccharide (Galb1-3GalNAcb1-4(Neu5Aca2-8Neu5Aca2-3)Galb1-4Glc)] | 2.94 mM |  |  |  |
| CC(=O)N[C@H]1[C@H](O[C@@H]2[C@H](O[C@]3(C(=O)O)C[C@H](O)[C@@H](NC(C)=O)[C@H]([C@H](O)[C@@H](CO)O[C@]4(C(=O)O)C[C@H](O)[C@@H](NC(C)=O)[C@H]([C@H](O)[C@H](O)CO)O4)O3)[C@@H](O)[C@H](O[C@H]3[C@H](O)[C@@H](O)C(O)O[C@@H]3CO)O[C@@H]2CO)O[C@H](CO)[C@H](O)[C@@H]1O[C@@H]1O[C@H](CO)[C@H](O)[C@H](O)[C@H]1O (stereo partly shown) [GD1b] |  | 340 ± 50 M^–1 | do not show any detectable binding |  |
| CC(=O)N[C@H]1[C@H](O[C@@H]2[C@H](O[C@]3(C(=O)O)C[C@H](O)[C@@H](NC(C)=O)[C@H]([C@H](O)[C@@H](CO)O[C@]4(C(=O)O)C[C@H](O)[C@@H](NC(C)=O)[C@H]([C@H](O)[C@H](O)CO)O4)O3)[C@@H](O)[C@H](O[C@H]3[C@H](O)[C@@H](O)C(O)O[C@@H]3CO)O[C@@H]2CO)O[C@H](CO)[C@H](O)[C@@H]1O (stereo partly shown) [GD2] |  | 700 ± 140 M^–1 | 150 ± 60 M^–1 |  |
| CC(=O)N[C@H]1[C@H]([C@H](O)[C@H](O)CO)O[C@@](O[C@H](CO)[C@@H](O)[C@@H]2O[C@@](O[C@H]3[C@@H](O)[C@@H](CO)O[C@@H](O[C@H]4[C@H](O)[C@@H](O)C(O)O[C@@H]4CO)[C@@H]3O)(C(=O)O)C[C@H](O)[C@H]2NC(C)=O)(C(=O)O)C[C@@H]1O (stereo partly shown) [GD3] |  | 420 ± 140 M^–1 | 340 ± 60 M^–1 |  |
| CC(=O)N[C@H]1[C@H](O[C@@H]2[C@H](O[C@]3(C(=O)O)C[C@H](O)[C@@H](NC(C)=O)[C@H]([C@H](O)[C@H](O)CO)O3)[C@@H](O)[C@H](O[C@H]3[C@H](O)[C@@H](O)C(O)O[C@@H]3CO)O[C@@H]2CO)O[C@H](CO)[C@H](O)[C@@H]1O[C@@H]1O[C@H](CO)[C@H](O)[C@H](O)[C@H]1O (stereo partly shown) [GM1a] |  | 400 ± 140 M^–1 | 350 ± 80 M^–1 |  |
| CC(=O)N[C@H]1[C@H](O[C@@H]2[C@H](O)[C@@H](O)[C@H](O[C@H]3[C@H](O)[C@@H](O)C(O)O[C@@H]3CO)O[C@@H]2CO)O[C@H](CO)[C@H](O)[C@@H]1O[C@@H]1O[C@H](CO)[C@H](O)[C@H](O[C@]2(C(=O)O)C[C@H](O)[C@@H](NC(C)=O)[C@H]([C@H](O)[C@H](O)CO)O2)[C@H]1O (stereo partly shown) [GM1b] |  | 480 ± 110 M^–1 | 180 ± 60 M^–1 |  |
| CC(=O)N[C@H]1[C@H](O[C@@H]2[C@H](O[C@]3(C(=O)O)C[C@H](O)[C@@H](NC(C)=O)[C@H]([C@H](O)[C@H](O)CO)O3)[C@@H](O)[C@H](O[C@H]3[C@H](O)[C@@H](O)C(O)O[C@@H]3CO)O[C@@H]2CO)O[C@H](CO)[C@H](O)[C@@H]1O (stereo partly shown) [GM2] |  | 700 ± 200 M^–1 | 360 ± 90 M^–1 |  |
| CC(=O)N[C@H]1[C@H](O[C@@H]2[C@H](O[C@]3(C(=O)O)C[C@H](O)[C@@H](NC(C)=O)[C@H]([C@H](O)[C@H](O)CO)O3)[C@@H](O)[C@H](O[C@H]3[C@H](O)[C@@H](O)C(O)O[C@@H]3CO)O[C@@H]2CO)O[C@H](CO)[C@H](O)[C@@H]1O[C@@H]1O[C@H](CO)[C@H](O)[C@H](O[C@]2(C(=O)O)C[C@H](O)[C@@H](NC(C)=O)[C@H]([C@H](O)[C@@H](CO)O[C@]3(C(=O)O)C[C@H](O)[C@@H](NC(C)=O)[C@H]([C@H](O)[C@H](O)CO)O3)O2)[C@H]1O (stereo partly shown) [GT1a, GT1a ganglioside oligosaccharide (Neu5Aca2-8Neu5Aca2-3Galb1-3GalNAcb1-4(Neu5Aca2-3)Galb1-4Glc)] |  |  |  | 210 ± 70 M⁻¹ |
| CC(=O)N[C@H]1[C@H](O[C@@H]2[C@H](O[C@]3(C(=O)O)C[C@H](O)[C@@H](NC(C)=O)[C@H]([C@H](O)[C@H](O)CO)O3)[C@@H](O)[C@H](O[C@H]3[C@H](O)[C@@H](O)C(O)O[C@@H]3CO)O[C@@H]2CO)O[C@H](CO)[C@H](O)[C@@H]1O[C@@H]1O[C@H](CO)[C@H](O)[C@H](O[C@]2(C(=O)O)C[C@H](O)[C@@H](NC(C)=O)[C@H]([C@H](O)[C@@H](CO)O[C@]3(C(=O)O)C[C@H](O)[C@@H](NC(C)=O)[C@H]([C@H](O)[C@H](O)CO)O3)O2)[C@H]1O (stereo partly shown) [GT1a] |  | 210 ± 70 M^–1 | do not show any detectable binding |  |
| CC(=O)N[C@H]1[C@H](O[C@@H]2[C@H](O[C@]3(C(=O)O)C[C@H](O)[C@@H](NC(C)=O)[C@H]([C@H](O)[C@@H](CO)O[C@]4(C(=O)O)C[C@H](O)[C@@H](NC(C)=O)[C@H]([C@H](O)[C@@H](CO)O[C@]5(C(=O)O)C[C@H](O)[C@@H](NC(C)=O)[C@H]([C@H](O)[C@H](O)CO)O5)O4)O3)[C@@H](O)[C@H](O[C@H]3[C@H](O)[C@@H](O)C(O)O[C@@H]3CO)O[C@@H]2CO)O[C@H](CO)[C@H](O)[C@@H]1O[C@@H]1O[C@H](CO)[C@H](O)[C@H](O)[C@H]1O (stereo partly shown) [GT1c] |  | 260 ± 110 M^–1 | <100 M^–1 |  |
| CC(=O)NC1C(OC2C(CO)OC(OC3C(CO)OC(O)C(O)C3O)C(O)C2OC2(C(=O)O)CC(O)C(NC(C)=O)C(C(O)C(CO)OC3(C(=O)O)CC(O)C(NC(C)=O)C(C(O)C(CO)OC4(C(=O)O)CC(O)C(NC(C)=O)C(C(O)C(O)CO)O4)O3)O2)OC(CO)C(O)C1O (stereo not shown) [GT2] |  | 230 ± 50 M^–1 | <100 M^–1 |  |
| CC(=O)NC1C(O)CC(OC(CO)C(O)C2OC(OC(CO)C(O)C3OC(OC4C(O)C(CO)OC(OC5C(CO)OC(O)C(O)C5O)C4O)(C(=O)O)CC(O)C3NC(C)=O)(C(=O)O)CC(O)C2NC(C)=O)(C(=O)O)OC1C(O)C(O)CO (stereo not shown) [GT3, GT3 ganglioside oligosaccharide (Neu5Aca2-8Neu5Aca2-8Neu5Aca2-3Galb1-4Glc)] | 3.23 mM |  |  |  |
| CC(=O)NC1C(O)CC(OC(CO)C(O)C2OC(OC(CO)C(O)C3OC(OC4C(O)C(CO)OC(OC5C(CO)OC(O)C(O)C5O)C4O)(C(=O)O)CC(O)C3NC(C)=O)(C(=O)O)CC(O)C2NC(C)=O)(C(=O)O)OC1C(O)C(O)CO (stereo not shown) [GT3] |  | 310 ± 150 M^–1 | do not show any detectable binding |  |
| CC(=O)NC1C(O)CC(OC2C(O)C(OC3C(CO)OC(O)C(O)C3O)OC(CO)C2OC2OC(CO)C(O)C(OC3OC(CO)C(O)C(O)C3OC3OC(C)C(O)C(O)C3O)C2NC(C)=O)(C(=O)O)OC1C(O)C(O)CO (stereo not shown) [fucosyl-GM1] |  | 600 ± 130 M^–1 | 460 ± 150 M^–1 |  |

From paper PMC4160279 (Journal of the American Chemical Society, 2014)
